Screening data deposited in PubChem BioAssay by Sanford-Burnham Center for Chemical Genomics.
Scp-1 inhibitor – Scp-1 phosphatase inhibitors, primary screen, biochemical, colorimetric, uHTS | Carboxy-terminal domain RNA polymerase II polypeptide A small phosphatase 1 (Homo … | Recombinant Scp1, phosphopeptide, malachite green phosphate absorbance | inhibition, % at 20 µM | hit rate 0.88% among 340,000 | AID 493091, 2011;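 active = inhibition above about 50% at 20 µM, limit read from the data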;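 note: plate controls were DMSO wells with enzyme for no effect and wells lacking enzyme for full effect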
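Assay system: SCP-1 catalytic fragment, aa 76-261 | Buffer or medium: Tris acetate buffer pH 5.5 with MgCl2 and Tween-20 | Compound: One concentration, 20 µM, with 1.0% DMSO | Also added: Phospho 17-mer peptide substrate | Signal: Absorbance at 630 nm | Incubation: 45 min enzyme reaction at room temperature | Measure: % inhibition of SCP-1 phosphate liberation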
STEP block – STEP phosphatase inhibitors, primary screen, biochemical, fluorescence intensity, uHTS; hit rate 0.25% among 360,000; recombinant STEP, OMFP fluorogenic substrate; inhibition, % at 20 µM; Tyrosine-protein phosphatase non-receptor type 5 (Homo sapiens), P54829;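 active = inhibition at 20 µM, scaled per plate between control wells, above about 37%, limit read from the data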;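 note: 0% = DMSO with enzyme and substrate and 100% = substrate only without enzyme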
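Test system: STEP tyrosine phosphatase / Reagent: OMFP at 25 µM / Doses: 20 µM, 1% DMSO / Read-out: percent inhibition scaled to no-enzyme and uninhibited-enzyme controls, plate-pattern corrected / Detection: FITC-channel fluorescence of OMFP product / Medium: Bis-Tris buffer pH 6.0, 2.5 mM DTT, 0.005% Tween 20 / Schedule: 20 min at room temperature, dark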
SUMO1 PPI mod – modulators of SUMO1 protein-protein interactions, primary screen, biochemical, uHTS; SUMO1 binding to a labelled peptide, TR-FRET, 1 h; inhibition, % at 20 µM; hit rate 0.33% among 360,000; Small ubiquitin-related modifier 1 (Homo sapiens), P63165; in the data active = inhibition above about 37%
LMPTP inh – LMPTP phosphatase inhibitors, primary screen, biochemical, fluorescence intensity, uHTS; Low molecular weight phosphotyrosine protein phosphatase (Homo sapiens), P24666; recombinant LMPTP-A, OMFP fluorogenic substrate; inhibition, % at 20 µM; hit rate 0.22% among 360,000;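 active = compounds that cut the enzyme signal by at least half of the control window in the single-dose screen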;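 note: plate controls were DMSO wells with enzyme plus substrate for no effect and substrate without enzyme for full effect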
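Assay system: LMPTP-A enzyme. Input: 0.625 nM LMPTP-A final. Probe or stimulus: 400 µM OMFP. Compound dosing: single 20 µM dose. Schedule: 50 min dark incubation at room temperature. Detection: fluorescence intensity of OMFP turnover product. Read-out: percent inhibition versus substrate-only and uninhibited controls. Benchmarks: no-enzyme low control, uninhibited high control.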
DNMT1 inh – human DNMT1 methyltransferase inhibitors, primary screen, biochemical, molecular beacon, fluorescence, HinP1I cleavage, uHTS. DNA (cytosine-5)-methyltransferase 1 (Homo sapiens), P26358. inhibition (reported as % activation of signal), % at 10 µM. hit rate 0.83% among 360,000; in the data active = inhibition above about 50%
Target sequence (P26358 504-1616 limits assumed): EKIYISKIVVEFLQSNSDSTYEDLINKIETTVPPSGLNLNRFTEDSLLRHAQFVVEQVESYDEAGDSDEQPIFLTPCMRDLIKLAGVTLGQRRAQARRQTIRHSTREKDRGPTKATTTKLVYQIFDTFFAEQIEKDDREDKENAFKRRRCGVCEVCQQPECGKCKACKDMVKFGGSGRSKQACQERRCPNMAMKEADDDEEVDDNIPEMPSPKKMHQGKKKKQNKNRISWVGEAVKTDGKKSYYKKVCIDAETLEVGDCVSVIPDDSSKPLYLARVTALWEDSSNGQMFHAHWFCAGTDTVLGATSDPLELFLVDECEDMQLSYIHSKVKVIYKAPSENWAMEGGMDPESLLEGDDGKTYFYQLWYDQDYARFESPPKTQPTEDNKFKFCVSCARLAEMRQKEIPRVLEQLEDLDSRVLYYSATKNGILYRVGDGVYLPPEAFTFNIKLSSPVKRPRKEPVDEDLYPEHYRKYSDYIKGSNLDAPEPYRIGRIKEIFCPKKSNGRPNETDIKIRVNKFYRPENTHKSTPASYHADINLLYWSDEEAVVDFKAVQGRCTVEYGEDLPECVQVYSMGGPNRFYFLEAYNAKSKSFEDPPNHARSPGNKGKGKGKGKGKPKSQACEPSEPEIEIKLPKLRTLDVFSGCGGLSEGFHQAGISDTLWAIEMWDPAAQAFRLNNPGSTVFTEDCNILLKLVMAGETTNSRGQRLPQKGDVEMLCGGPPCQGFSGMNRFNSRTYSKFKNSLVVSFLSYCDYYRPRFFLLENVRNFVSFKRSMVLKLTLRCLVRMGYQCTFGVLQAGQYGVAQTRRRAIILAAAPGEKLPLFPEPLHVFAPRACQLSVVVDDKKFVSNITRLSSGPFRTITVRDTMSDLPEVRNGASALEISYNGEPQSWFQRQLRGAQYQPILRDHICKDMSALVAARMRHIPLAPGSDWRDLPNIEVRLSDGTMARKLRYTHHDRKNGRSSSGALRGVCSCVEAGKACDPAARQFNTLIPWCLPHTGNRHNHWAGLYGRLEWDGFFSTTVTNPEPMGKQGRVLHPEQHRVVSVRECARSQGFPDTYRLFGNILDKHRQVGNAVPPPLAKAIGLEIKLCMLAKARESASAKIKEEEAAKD
DNMT1 inh conf – DNMT1 methyltransferase inhibitor retest, confirmation, biochemical, molecular beacon, fluorescence, single concentration | shares compounds with DNMT1 inh | DNMT1 molecular beacon HinP1I cleavage | inhibition, % at 10 µM | hit rate 8% among 2,300 | AID 602385, 2012;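 active = average inhibition of at least 30% in the single-concentration confirmation test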
Beacon interf – counter-screen for DNMT1 inhibitors: spectral interference. shares compounds with DNMT1 inh. DNMT1 molecular beacon spectral interference counterscreen, fluorescence 485/520. activation (fluorescence interference), % at 10 µM. hit rate 1% among 2,300. AID 602387;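 active = activation of at least 30% at 10 µM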;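 note: DNMT1 catalytic domain with a HinP1I cleavage step and a FAM/dabcyl DNA beacon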
Numbers without * were called inactive; · = no result given. Sampled rows, rich in hits. Any-hit rate of the full collection: about 1.7%.

SMILES	Scp-1 inhibitor	STEP block	SUMO1 PPI mod	LMPTP inh	DNMT1 inh	DNMT1 inh conf	Beacon interf
COc1cc2c(cc1/C=C/C(=O)O)OC(C)C2 (stereo unspecified)	-2	-2	0	0	2	·	·
Cc1ccc(/C=N/N2CCN(c3ccccn3)CC2)cc1	-6	-2	-5	1	-1	·	·
COc1ccc(S(=O)(=O)NCc2ccc3c(c2)cc(C)n3C)cc1	-7	2	-20	36	59*	0	15
Cc1cccc(-c2nnc3n2N=C(c2ccc(Br)cc2)CS3)c1	39	·	·	·	·	·	·
CCOc1ccc(NC(=O)CN(C)C(=O)c2cc3c(s2)CCC3)cc1OCC	·	5	16	17	94*	15	-2
Cc1ccc(OCC(=O)Nc2sc3c(c2C#N)CC(C)(C)NC3(C)C)cc1	-5	3	-1	0	-1	·	·
COc1ccccc1OCCNC(=O)CCNS(=O)(=O)c1ccc(C)cc1	-5	3	-1	0	1	·	·
Cc1cc([N+](=O)[O-])ccc1P(=O)(O)c1ccc([N+](=O)[O-])cc1C	15	-3	-11	-2	5	·	·
COc1ccc(-c2ccc(-c3noc(-c4ccco4)n3)c(OC)n2)cc1	-4	-1	3	1	0	·	·
COc1ccc(NC(=O)CN2C(=O)S/C(=C/c3cccn3-c3ccc(C(=O)O)cc3)C2=O)cc1	·	86*	14	77*	78*	12	-1
COc1ccc(NC(=O)N(C)C[C@H]2Oc3ccc(NS(=O)(=O)c4cn(C)cn4)cc3C(=O)N([C@H](C)CO)C[C@@H]2C)cc1	4	-1	1	-2	5	·	·
COc1cccc(-c2cc(C(=O)NC3CC3)c3ccccc3n2)c1	1	2	-11	0	-2	·	·
CCCNC(=O)Cn1c(=O)/c(=C/c2ccc(-c3cccc([N+](=O)[O-])c3)o2)s/c1=C\C(=O)C(C)(C)C	-8	-25	1	2	68*	17	23
Cc1ccc(CSc2nnc(SCC(=O)N/N=C/C=C/c3ccco3)s2)cc1	-6	0	3	3	52*	2	3
O=C(COC(=O)C12CC3CC(CC(C3)C1)C2)Nc1ccc([N+](=O)[O-])cc1Cl	-1	2	-8	1	72*	3	5
C[C@H]1CN([C@@H](C)CO)S(=O)(=O)c2ccc(Br)cc2O[C@@H]1CN(C)C(=O)CCN1CCCCC1	·	2	3	-1	-2	·	·
CCc1cc2c(=O)c(-c3cnn(-c4ccccc4)c3)c(C)oc2cc1OCC(=O)Nc1ccc(F)c(F)c1	-8	-2	-16	2	11	·	·
O=C(CCc1nc2ccccc2c(=O)[nH]1)Nc1nnc(SCc2ccccc2F)s1	-4	2	3	2	77*	3	-1
CSc1ccccc1NC(=O)CN1C(=O)C2CC=CCC2C1=O (stereo unspecified)	-3	1	0	0	1	·	·
CCOC(=O)c1noc2c1CCC2	·	·	1	-3	·	·	·
Cc1ccsc1C(=O)C1CCCN(Cc2cccn2-c2ccc(Cl)cn2)C1 (stereo unspecified)	26	3	-1	1	113*	1	-2
CCc1ccc2cc(C)cc(C)c2n1	·	-1	2	0	3	·	·
Cc1ccc(Nc2nnc(SCc3nc4ccccc4c(=O)[nH]3)s2)cc1	0	-1	0	0	66*	2	-1
O=C(CCC(=O)Nc1cccc(Cl)c1)N/N=C/c1cc([N+](=O)[O-])ccc1O	3	2	-3	0	-1	·	·
CC(=O)c1oc2ccccc2c1NC(=O)COC(=O)c1ccc(-n2nc(C)cc2C)cc1	16	0	-1	19	54*	1	3
